Ki data for six molecules are collected here from ChEMBL document CHEMBL1135468 (J Med Chem, 2002).

*1 amine or outer side, *2 acyl side, *3 side chain or, on linkers, in order; H or OH if unused. Where a SMILES comes first, the peptide text is derived from it. Bridges are numbered along the chain shown (N, C = ends). [ ]: non-standard residue; d: D form. The star is where a group is joined. 6FAM = O=C1OC2(c3ccc(O)cc3Oc3cc(O)ccc32)c2cc(C(=O)*)ccc21; X4 = O=C(CC1(S[*:2])CCCCC1)[*:1]; X1 = O=C([C@@H](O)CS[*:2])[*:1]; Orn = NCCC[C@H](N)C(=O)O; Mpa = O=C(O)CCS

In one test the target is T1, Oxytocin receptor (Homo sapiens, UniProt P30559).
T1 sequence (P30559 whole entry): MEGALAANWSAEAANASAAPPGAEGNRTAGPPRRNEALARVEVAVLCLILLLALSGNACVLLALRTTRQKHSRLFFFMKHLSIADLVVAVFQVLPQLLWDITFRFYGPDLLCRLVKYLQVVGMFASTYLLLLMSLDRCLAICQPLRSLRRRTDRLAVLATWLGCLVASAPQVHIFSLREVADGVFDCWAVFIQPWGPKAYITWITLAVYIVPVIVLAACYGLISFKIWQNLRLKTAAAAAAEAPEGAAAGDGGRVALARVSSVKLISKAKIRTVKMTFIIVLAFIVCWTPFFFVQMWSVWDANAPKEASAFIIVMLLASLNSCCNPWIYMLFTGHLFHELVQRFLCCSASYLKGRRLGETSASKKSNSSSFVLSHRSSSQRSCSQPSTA
Kind of test: Binding affinity for human oxytocin receptor.

For a further test, the target named is Vasopressin V1a receptor (Homo sapiens, UniProt P37288). As to the kind of experiment: Binding affinity for human Vasopressin V1a receptor.
Vasopressin V1a receptor, sequence (P37288 whole entry): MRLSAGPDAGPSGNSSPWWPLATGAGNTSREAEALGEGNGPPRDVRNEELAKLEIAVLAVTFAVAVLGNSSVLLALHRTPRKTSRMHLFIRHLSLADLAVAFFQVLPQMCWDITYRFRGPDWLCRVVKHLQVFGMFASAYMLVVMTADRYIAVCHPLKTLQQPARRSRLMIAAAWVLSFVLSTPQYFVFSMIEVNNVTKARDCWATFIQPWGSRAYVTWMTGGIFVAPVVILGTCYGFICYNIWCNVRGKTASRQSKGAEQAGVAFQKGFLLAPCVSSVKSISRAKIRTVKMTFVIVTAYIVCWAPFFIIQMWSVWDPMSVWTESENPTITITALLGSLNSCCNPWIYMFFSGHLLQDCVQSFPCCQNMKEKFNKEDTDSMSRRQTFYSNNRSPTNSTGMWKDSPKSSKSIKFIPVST
The next test concerns the target T2, Vasopressin V1b receptor (Homo sapiens, UniProt P47901).
T2 sequence (P47901 whole entry): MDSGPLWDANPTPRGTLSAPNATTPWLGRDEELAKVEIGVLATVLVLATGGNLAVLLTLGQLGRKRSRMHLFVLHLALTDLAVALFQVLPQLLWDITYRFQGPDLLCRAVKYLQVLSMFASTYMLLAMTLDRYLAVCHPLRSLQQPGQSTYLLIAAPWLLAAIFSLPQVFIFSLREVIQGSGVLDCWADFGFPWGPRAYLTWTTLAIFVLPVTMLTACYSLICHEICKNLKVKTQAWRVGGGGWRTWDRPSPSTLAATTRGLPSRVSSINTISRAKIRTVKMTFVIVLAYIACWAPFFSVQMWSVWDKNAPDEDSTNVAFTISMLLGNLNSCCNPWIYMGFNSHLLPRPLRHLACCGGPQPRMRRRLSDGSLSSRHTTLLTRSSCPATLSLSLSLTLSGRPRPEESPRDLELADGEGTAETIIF
As to the kind of experiment: Binding affinity towards human Vasopressin V1b receptor. A digest of the protocol: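 Competition binding on membranes from CHO cells stably expressing one human receptor, butyrate-treated (5 mM, overnight). Radioligands: OT, 200-250 pM [125I]OTA or 120-180 pM [125I]HO-LVA; V1a, 40-60 pM [125I]HO-LVA; V1b, 1-3 nM [3H]AVP. Competitor 1 pM-1 µM; nonspecific with 1 µM unlabeled ligand; 1 h, 30 °C. Ki by nonlinear least-squares, ≥3 experiments in triplicate.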

The target of the next test is Vasopressin V2 receptor (Homo sapiens, UniProt P30518). Kind of test: Binding affinity towards human Vasopressin V2 receptor. A digest of the protocol:
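Human V2 receptor stably expressed in CHO cells, butyrate-treated (5 mM, overnight); membranes at 5-10 µg protein/assay competed against 1-3 nM [3H]AVP. Fluorescent ligand ranged 1 pM-1 µM; nonspecific binding defined with 1 µM unlabeled ligand. Incubation 1 h at 30 °C. Ki from nonlinear least-squares fit of two independent experiments, each run in triplicate.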

Vasopressin V2 receptor, sequence (P30518 whole entry): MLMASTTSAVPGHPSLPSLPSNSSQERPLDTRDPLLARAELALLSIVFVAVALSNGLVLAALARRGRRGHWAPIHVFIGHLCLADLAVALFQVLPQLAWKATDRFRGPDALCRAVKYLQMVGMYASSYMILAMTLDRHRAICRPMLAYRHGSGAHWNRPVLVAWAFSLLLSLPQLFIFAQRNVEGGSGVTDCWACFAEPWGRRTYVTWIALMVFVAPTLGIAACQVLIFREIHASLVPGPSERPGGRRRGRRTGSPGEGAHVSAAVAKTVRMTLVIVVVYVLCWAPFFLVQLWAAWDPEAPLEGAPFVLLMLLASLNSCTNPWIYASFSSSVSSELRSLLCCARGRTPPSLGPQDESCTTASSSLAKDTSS

As for `CC[C@H](C)[C@@H]1NC(=O)[C@@H](Cc2ccc(O)cc2)NC(=O)CC2(CCCCC2)SSC[C@@H](C(=O)N2CCC[C@H]2C(=O)N[C@@H](CCCNC(=O)c2ccc3c(c2)C2(OC3=O)c3ccc(O)cc3Oc3cc(O)ccc32)C(=O)O)NC(=O)[C@H](CC(N)=O)NC(=O)[C@H]([C@@H](C)O)NC1=O`, the Ki on Oxytocin receptor is 126 nM; on Vasopressin V1a receptor it was 656 nM; at Vasopressin V1b receptor, more than 1000 nM; at Vasopressin V2 receptor it was more than 10000 nM.

For the molecule `CC[C@H](C)[C@@H]1NC(=O)[C@H](Cc2ccc(OC)cc2)NC(=O)CC2(CCCCC2)SSC[C@@H](C(=O)N2CCC[C@H]2C(=O)N[C@@H](CCCN)C(=O)N[C@@H](Cc2ccc(O)cc2)C(N)=O)NC(=O)[C@H](CC(N)=O)NC(=O)[C@H]([C@@H](C)O)NC1=O` (Y(Me)ITNCP[Orn]Y-NH2; linker N-5 via X4), the Ki was 0.21 nM on Oxytocin receptor, 3.9 nM on Vasopressin V1a receptor, more than 10000 nM on Vasopressin V1b receptor and 930 nM on Vasopressin V2 receptor.

With `CC[C@H](C)[C@@H]1NC(=O)[C@H](Cc2ccc(O)cc2)NC(=O)[C@@H](O)CSSC[C@@H](C(=O)N2CCC[C@H]2C(=O)N[C@@H](CCCCNC(=O)c2ccc3c(c2)C2(OC3=O)c3ccc(O)cc3Oc3cc(O)ccc32)C(=O)NCC(N)=O)NC(=O)[C@H](CC(N)=O)NC(=O)[C@H](CCC(N)=O)NC1=O` (YIQNCPK(6FAM)G-NH2; linker N-5 via X1), the Ki was 0.34 nM on Oxytocin receptor, 13.7 nM at Vasopressin V1a receptor and 66 nM at Vasopressin V1b receptor.

In the case of `CC[C@H](C)[C@@H]1NC(=O)[C@H](Cc2ccc(O)cc2)NC(=O)[C@@H](O)CSSC[C@@H](C(=O)N2CCC[C@H]2C(=O)N[C@@H](CCCNC(=O)c2ccc3c(c2)C2(OC3=O)c3ccc(O)cc3Oc3cc(O)ccc32)C(=O)NCC(N)=O)NC(=O)[C@H](CC(N)=O)NC(=O)[C@H](CCC(N)=O)NC1=O` (YIQNCP[Orn](6FAM)G-NH2; linker N-5 via X1), the results for the Ki on Oxytocin receptor, at Vasopressin V1a receptor and on Vasopressin V1b receptor were 0.18 nM, 12.2 nM and 126 nM, respectively.

`CC[C@H](C)[C@@H]1NC(=O)[C@H](Cc2ccc(O)cc2)NC(=O)CCSSC[C@@H](C(=O)N2CCC[C@H]2C(=O)N[C@@H](CCCCNC(=O)c2ccc3c(c2)C2(OC3=O)c3ccc(O)cc3Oc3cc(O)ccc32)C(=O)NCC(N)=O)NC(=O)[C@H](CC(N)=O)NC(=O)[C@H](CCC(N)=O)NC1=O` ([Mpa]YIQNCPK(6FAM)G-NH2; disulfide 1-6): the Ki on Oxytocin receptor was 0.29 nM; at Vasopressin V1a receptor, 57 nM; on Vasopressin V1b receptor, 124 nM; on Vasopressin V2 receptor, more than 10000 nM.

Regarding `CC[C@H](C)[C@@H]1NC(=O)[C@H](Cc2ccc(O)cc2)NC(=O)CCSSC[C@@H](C(=O)N2CCC[C@H]2C(=O)N[C@@H](CCCNC(=O)c2ccc3c(c2)C2(OC3=O)c3ccc(O)cc3Oc3cc(O)ccc32)C(=O)NCC(N)=O)NC(=O)[C@H](CC(N)=O)NC(=O)[C@H](CCC(N)=O)NC1=O` ([Mpa]YIQNCP[Orn](6FAM)G-NH2; disulfide 1-6), the Ki on Oxytocin receptor is 0.25 nM; on Vasopressin V1a receptor it was 107 nM; at Vasopressin V1b receptor it was 393 nM; at Vasopressin V2 receptor it was more than 10000 nM.
